Measured values published in ChEMBL document CHEMBL3044962, “Characterization of the antifungal activity on Botrytis cinerea of the natural diterpenoids kaurenoic acid and 3beta-hydroxy-kaurenoic acid” (2004).
Calls of active or inactive are those of the source. The rule behind the calls is not given here.

Legend:
Botrytis cinerea [1] = assay: Antifungal activity against Botryotinia fuckeliana grown assessed as induction of production of p-nitrophenyl butyrate esterase after 20 days relative to control; type: functional
How it was run: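 Ground pregrown mycelium (3 days, malt-yeast, 22 °C) moved to minimum medium with 1% cutin or 1% pectin plus diterpenoid at 40 µg/mL, 22 °C. Filtrates sampled over 30 days. Esterase measured with 0.62 mM p-nitrophenylbutyrate in 100 mM sodium phosphate pH 8.0 with Triton X-100, 10 min at 22 °C, A405. 1 U releases 1 µmol p-nitrophenol/min.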

Botrytis cinerea [2] = assay: Antifungal activity against Botryotinia fuckeliana assessed as inhibition of mycelial growth at 40 to 160 ug/ml up to 6 days; type: functional, organism-based
Botrytis cinerea [3] = assay: Antifungal activity against Botryotinia fuckeliana grown assessed as membrane leakage measuring efflux of phosphorus at 100 ug/ml after 6 hr by ICP-OES analysis; type: functional, organism-based
How it was run: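 Pregrown mycelia held in 5 mM Tris-HCl pH 7.0 with diterpenoid at final 100 µg/mL (or methanol control) at 22 °C for 6 or 24 h. Phosphorus in the bathing medium measured by ICP-OES. Saponins (100 mg/mL in 10 mM sodium acetate pH 4.5, 6 h) served as positive control. ≥5 experiments, mean ± SD, ANOVA with LSD (P ≤ 0.05).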

Botrytis cinerea [4] = assay: Antifungal activity against Botryotinia fuckeliana assessed as reduction in mycelial growth rate at 40 to 160 ug/ml up to 9 days (reference value: 1.82 cm/day); type: functional
Botrytis cinerea [5] = assay: Antifungal activity against Botryotinia fuckeliana assessed as inhibition of mycelial growth at 40 to 160 ug/ml up to 7 days; type: functional, organism-based
Botrytis cinerea [6] = assay: Antifungal activity against Botryotinia fuckeliana grown in malt-yeast extract medium assessed as inhibition of mycelial growth at 40 to 160 ug/ml; type: functional
How it was run: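 Strain G29 conidia at final 3 × 10^5 conidia/mL in malt-yeast extract medium or liquid minimum medium with 1% glucose. Diterpenoids added from methanol at final 40 µg/mL, methanol evaporated before inoculation. Grown in dark at 22 °C for 5 days. Mycelial wet weight gives % inhibition relative to methanol control. ≥5 independent experiments, mean ± SD.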

Botrytis cinerea [7] = assay: Antifungal activity against Botryotinia fuckeliana inoculated in tomato leaf assessed as reduction in lesion area at 40 ug/ml after 4 days (Rvb =9.7 +/- 1.8 mm2 ); type: functional
Botrytis cinerea [8] = assay: Antifungal activity against Botryotinia fuckeliana grown assessed as induction of production of laccase after 10 days relative to control; type: functional
How it was run: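 Mycelium pregrown 3 days at 22 °C in malt-yeast liquid, ground with glass beads and transferred to minimum medium with 1% pectin plus diterpenoid at 40 µg/mL. Culture filtrate taken at day 10. Laccase read with 0.1 mM syringaldazine in 50 mM sodium phosphate pH 6.0, 15 min at 22 °C, A530. 1 U = 0.1 absorbance increase per min. ≥5 experiments, ANOVA/LSD.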

Q: C=C1C[C@@]23CC[C@H]4[C@@](C)(CCC[C@@]4(C)C(=O)O)[C@@H]2CC[C@@H]1C3 [KAURENOIC ACID] was tested. Which Ratio (Botrytis cinerea [1]) did it give?
A: 2

Q: What about the “growth inhibition (GI)” value (Botrytis cinerea [2]) of the same compound?
A: Active

Q: What about the Activity (Botrytis cinerea [3]) of the same compound?
A: Active

Q: What about the GI (Botrytis cinerea [4]) of the same compound?
A: 1.49 cm/day

Q: What about the “growth inhibition (GI)” value (Botrytis cinerea [5]) of the same compound?
A: Active

Q: And the “growth inhibition (GI)” value (Botrytis cinerea [6])?
A: inactive

Q: What about the Activity (Botrytis cinerea [7]) of the same compound?
A: 7.5 mm2

Q: And the Activity (Botrytis cinerea [8])?
A: Active
